{"source": "paper PMC6688905", "about": "(Journal of medicinal chemistry, 2018)", "key": {"[1]": {"assay": "NMR-based reactivity of electrophile toward Nα-acetyl lysine", "format": "physicochemical", "details": "100 mM phosphate buffer pH 7.4, ten-fold excess of N^α-acetyl lysine, 25 °C"}, "[2]": {"target": "c-Jun N-terminal kinase 3 (JNK3) (Homo sapiens, UniProt P53779)", "sequence (P53779 whole entry)": "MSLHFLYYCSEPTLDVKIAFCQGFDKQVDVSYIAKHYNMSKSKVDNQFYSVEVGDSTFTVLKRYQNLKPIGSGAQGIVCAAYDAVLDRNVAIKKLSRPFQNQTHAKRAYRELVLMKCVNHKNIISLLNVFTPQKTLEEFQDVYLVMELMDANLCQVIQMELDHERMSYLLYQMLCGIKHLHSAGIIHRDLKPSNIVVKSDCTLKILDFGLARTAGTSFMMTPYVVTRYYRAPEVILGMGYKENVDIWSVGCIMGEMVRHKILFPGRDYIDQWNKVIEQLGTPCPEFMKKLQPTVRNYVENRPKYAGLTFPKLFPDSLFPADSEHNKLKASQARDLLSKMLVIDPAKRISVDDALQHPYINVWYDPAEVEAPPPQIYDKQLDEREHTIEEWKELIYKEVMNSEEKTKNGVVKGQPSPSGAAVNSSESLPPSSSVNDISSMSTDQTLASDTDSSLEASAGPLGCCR", "assay": "KINOMEscan kinase selectivity panel", "format": "binding", "details": "1 μM"}, "[3]": {"test_system": "National Cancer Institute 60-cell line panel", "assay": "NCI 60-cell line anticancer screen", "format": "cell-based", "details": "read-out: GI50 values", "procedure,_shortened": "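Cancer cell lines covering leukemia, non-small cell lung, colon, CNS, melanoma, ovarian, renal, prostate and breast were tested with 5-point dose-response curves, top concentration 50 μM. GI50, TGI and LC50 were calculated from the curves.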"}, "[4]": {"assay": "behaviour in buffer at higher concentrations", "format": "physicochemical"}, "[5]": {"target": "PI3Kα (p110α/p85α) (Homo sapiens, UniProt P42336)", "sequence (P42336 whole entry, species assumed)": "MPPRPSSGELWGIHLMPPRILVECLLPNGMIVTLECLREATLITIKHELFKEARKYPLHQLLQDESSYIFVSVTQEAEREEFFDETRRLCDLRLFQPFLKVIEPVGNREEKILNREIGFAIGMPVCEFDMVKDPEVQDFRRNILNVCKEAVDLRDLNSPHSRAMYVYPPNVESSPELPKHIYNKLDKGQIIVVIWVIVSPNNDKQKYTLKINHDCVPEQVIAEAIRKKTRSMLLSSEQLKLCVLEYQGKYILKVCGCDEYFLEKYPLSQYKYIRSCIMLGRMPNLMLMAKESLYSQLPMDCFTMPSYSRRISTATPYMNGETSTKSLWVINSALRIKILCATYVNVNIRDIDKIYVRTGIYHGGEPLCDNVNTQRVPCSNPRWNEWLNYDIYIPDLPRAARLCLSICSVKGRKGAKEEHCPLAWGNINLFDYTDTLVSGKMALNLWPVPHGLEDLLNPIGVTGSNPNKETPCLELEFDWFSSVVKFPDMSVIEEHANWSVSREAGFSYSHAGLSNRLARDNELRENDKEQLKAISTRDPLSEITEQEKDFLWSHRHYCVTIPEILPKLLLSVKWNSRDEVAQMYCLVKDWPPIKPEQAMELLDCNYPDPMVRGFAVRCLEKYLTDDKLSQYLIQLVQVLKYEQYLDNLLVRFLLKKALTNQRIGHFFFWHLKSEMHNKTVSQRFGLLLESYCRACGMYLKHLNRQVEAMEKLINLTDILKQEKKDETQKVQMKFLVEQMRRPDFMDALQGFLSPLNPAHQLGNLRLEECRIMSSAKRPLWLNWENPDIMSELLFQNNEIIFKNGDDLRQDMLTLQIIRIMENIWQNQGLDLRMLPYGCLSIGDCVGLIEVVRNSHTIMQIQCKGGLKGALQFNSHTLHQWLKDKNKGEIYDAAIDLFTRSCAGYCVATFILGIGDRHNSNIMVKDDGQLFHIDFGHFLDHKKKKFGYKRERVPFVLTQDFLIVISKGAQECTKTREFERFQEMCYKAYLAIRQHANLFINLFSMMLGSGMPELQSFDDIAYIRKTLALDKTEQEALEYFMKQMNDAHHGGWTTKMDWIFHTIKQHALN", "sequence (P27986 whole entry partner, species assumed)": "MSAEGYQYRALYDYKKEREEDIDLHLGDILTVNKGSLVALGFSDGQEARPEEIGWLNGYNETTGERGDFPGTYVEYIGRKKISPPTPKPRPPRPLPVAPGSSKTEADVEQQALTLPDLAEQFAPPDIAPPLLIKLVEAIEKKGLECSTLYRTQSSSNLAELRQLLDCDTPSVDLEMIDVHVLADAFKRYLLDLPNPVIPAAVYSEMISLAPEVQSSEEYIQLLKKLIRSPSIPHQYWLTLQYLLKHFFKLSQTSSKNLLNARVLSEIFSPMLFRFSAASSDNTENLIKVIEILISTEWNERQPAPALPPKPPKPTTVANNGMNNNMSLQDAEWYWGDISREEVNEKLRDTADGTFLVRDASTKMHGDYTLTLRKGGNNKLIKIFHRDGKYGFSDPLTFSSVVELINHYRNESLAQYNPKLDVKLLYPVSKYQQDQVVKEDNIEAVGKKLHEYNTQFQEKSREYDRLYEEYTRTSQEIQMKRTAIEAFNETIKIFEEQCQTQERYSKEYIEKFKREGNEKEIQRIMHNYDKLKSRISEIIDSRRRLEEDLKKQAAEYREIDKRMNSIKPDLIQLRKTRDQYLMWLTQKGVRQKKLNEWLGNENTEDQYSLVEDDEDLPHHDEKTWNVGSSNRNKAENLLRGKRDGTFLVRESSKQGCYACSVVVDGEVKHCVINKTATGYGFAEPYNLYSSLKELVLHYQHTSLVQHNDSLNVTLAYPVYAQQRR", "assay": "MS timecourse for covalent modification of PI3K", "details": "4 μM neolymphostin A with 2 μM PI3Kα"}, "[6]": {"target": "T1, Polo-like kinase 4 (PLK4) (Homo sapiens, UniProt O00444)", "T1 sequence (O00444 1-970)": "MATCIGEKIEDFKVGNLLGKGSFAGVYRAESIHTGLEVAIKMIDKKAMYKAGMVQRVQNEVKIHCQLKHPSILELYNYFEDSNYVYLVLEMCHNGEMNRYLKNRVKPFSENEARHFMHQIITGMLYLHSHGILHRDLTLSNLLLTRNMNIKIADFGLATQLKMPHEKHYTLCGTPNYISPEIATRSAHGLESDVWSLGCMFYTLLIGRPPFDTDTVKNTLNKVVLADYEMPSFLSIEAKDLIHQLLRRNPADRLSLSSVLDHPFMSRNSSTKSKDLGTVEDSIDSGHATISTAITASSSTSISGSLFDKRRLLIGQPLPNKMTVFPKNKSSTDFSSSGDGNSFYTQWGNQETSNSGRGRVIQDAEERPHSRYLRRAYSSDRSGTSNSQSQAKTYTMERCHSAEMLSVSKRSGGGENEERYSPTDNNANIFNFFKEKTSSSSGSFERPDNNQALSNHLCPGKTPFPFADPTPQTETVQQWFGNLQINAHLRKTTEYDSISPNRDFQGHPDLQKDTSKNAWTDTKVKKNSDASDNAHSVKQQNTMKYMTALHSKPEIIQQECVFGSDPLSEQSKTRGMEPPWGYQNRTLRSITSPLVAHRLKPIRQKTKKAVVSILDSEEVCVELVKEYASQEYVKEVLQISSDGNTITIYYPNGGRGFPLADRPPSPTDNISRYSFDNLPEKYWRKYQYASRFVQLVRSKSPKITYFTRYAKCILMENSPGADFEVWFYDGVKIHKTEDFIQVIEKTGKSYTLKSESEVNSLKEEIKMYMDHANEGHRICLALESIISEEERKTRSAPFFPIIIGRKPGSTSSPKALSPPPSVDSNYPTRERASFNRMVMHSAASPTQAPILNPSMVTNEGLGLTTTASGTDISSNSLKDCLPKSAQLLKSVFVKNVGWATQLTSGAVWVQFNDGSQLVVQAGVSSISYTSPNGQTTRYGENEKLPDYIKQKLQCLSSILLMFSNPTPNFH", "assay": "KINOMEscan kinase selectivity panel", "format": "binding", "details": "1 μM"}, "[7]": {"test_system": "AKT phosphorylation (Ser473, Thr308) in EGF-stimulated HeLa cells", "assay": "PI3K inhibition in live cells, Western blot of AKT phosphorylation", "format": "cell-based", "details": "serum-starved HeLa cells, 10 min pretreatment, EGF stimulation", "procedure,_shortened": "(§1)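 HeLa cells were serum-starved overnight, then pretreated 10 min with test compound at the indicated concentrations and stimulated with 10 ng mL−1 EGF for 5 min. Cells were lysed in boiling SDS sample buffer and protein was quantified at 660 nm. Equal protein was run on SDS-PAGE, Western-blotted with ECL detection, and probed for AKT, pAKT Ser473/Thr308, ERK1/2, pERK1/2 Thr202/Tyr204, EGFR, pEGFR Tyr1068 and GAPDH.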"}, "[8]": {"target": "aurora kinase B (AURKB) (Homo sapiens, UniProt Q96GD4)", "sequence (Q96GD4 whole entry)": "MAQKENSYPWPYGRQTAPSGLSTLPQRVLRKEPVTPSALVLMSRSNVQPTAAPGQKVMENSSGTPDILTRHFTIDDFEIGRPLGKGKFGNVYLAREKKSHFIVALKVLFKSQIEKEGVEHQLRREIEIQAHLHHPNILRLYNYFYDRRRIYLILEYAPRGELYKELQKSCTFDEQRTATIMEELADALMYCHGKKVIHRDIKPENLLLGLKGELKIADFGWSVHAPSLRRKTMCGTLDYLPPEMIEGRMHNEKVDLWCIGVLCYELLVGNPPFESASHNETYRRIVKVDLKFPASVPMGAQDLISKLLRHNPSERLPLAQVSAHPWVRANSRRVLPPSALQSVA", "assay": "KINOMEscan kinase selectivity panel", "format": "binding", "details": "1 μM"}, "[9]": {"target": "T2, aurora kinase A (AURKA) (Homo sapiens, UniProt O14965)", "T2 sequence (O14965 1-403)": "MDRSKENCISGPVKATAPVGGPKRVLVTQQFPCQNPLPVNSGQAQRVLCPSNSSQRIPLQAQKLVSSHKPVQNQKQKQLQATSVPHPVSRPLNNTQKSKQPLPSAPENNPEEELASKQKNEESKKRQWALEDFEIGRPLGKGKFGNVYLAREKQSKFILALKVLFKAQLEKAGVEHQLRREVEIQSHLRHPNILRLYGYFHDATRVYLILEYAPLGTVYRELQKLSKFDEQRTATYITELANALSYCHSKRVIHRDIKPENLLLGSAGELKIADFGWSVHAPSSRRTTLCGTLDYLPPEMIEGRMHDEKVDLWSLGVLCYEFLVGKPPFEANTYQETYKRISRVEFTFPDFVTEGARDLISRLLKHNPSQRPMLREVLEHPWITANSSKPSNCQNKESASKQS", "assay": "KINOMEscan kinase selectivity panel", "format": "binding", "details": "1 μM"}, "[10]": {"target": "c-Jun N-terminal kinase 2 (JNK2) (Homo sapiens, UniProt P45984)", "sequence (P45984 whole entry)": "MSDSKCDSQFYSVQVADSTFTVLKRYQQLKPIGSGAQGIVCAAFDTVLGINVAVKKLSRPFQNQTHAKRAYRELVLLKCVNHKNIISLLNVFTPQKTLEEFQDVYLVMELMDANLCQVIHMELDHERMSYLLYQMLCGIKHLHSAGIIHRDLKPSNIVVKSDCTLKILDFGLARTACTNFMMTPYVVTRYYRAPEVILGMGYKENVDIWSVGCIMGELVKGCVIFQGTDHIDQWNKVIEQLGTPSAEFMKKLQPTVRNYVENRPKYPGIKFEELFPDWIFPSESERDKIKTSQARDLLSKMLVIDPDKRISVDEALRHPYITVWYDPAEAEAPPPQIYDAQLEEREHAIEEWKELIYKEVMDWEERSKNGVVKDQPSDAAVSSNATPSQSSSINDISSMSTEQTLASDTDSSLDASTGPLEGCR", "assay": "KINOMEscan kinase selectivity panel", "format": "binding", "details": "1 μM"}, "[11]": {"target": "PI3Kα (Homo sapiens, UniProt P42336)", "sequence (P42336 whole entry)": "as the sequence (P42336 whole entry, species assumed) above", "assay": "KINOMEscan kinase selectivity panel", "format": "binding", "details": "1 μM"}, "[12]": {"test_system": "EGFR and ERK1/2 phosphorylation in EGF-stimulated HeLa cells", "assay": "PI3K inhibition in live cells, Western blot of EGFR and ERK1/2 phosphorylation", "format": "cell-based", "details": "serum-starved HeLa cells, 10 min pretreatment, EGF stimulation", "procedure,_shortened": "as §1"}, "[13]": {"target": "c-Jun N-terminal kinase 1 (JNK1) (Homo sapiens, UniProt P45983)", "sequence (P45983 whole entry)": "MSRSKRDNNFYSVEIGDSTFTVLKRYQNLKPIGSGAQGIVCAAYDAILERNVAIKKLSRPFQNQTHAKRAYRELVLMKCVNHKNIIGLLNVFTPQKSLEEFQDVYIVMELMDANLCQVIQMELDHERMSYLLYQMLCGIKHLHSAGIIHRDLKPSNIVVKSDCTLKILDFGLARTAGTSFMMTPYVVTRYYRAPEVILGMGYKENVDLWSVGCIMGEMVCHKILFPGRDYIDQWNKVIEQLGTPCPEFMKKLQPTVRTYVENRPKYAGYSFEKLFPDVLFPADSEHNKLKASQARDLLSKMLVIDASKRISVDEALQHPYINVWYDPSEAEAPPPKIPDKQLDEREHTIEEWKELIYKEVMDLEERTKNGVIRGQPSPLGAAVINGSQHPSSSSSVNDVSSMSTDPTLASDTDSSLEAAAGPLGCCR", "assay": "KINOMEscan kinase selectivity panel", "format": "binding", "details": "1 μM"}}, "note": "Entries after “also recorded” stand apart in the source; their conditions may differ.", "data": [{"smiles": "CO/C=C/C(=O)c1ccccn1", "note": "[compound 6, (E)-3-methoxy-1-(pyridin-2-yl)prop-2-en-1-one]", "values": [{"measurement": "reaction with N^α-acetyl lysine", "setting": "[1]", "value": "no reaction was observed"}]}, {"smiles": "CO/C=C/C(=O)c1cc2c3c(c(N)cc(NC(=O)C(C)C)c3n1)N=C2", "note": "[neolymphostin, neolymphostin A]", "values": [{"measurement": "% vs. control", "setting": "[2]", "value": 0.2, "unit": "%"}, {"measurement": "GI50", "setting": "[3]", "value": "6 to 840", "unit": "nM"}, {"measurement": "solubility behaviour", "setting": "[4]", "value": "appears to aggregate and “crash out” of solution at higher concentrations in buffer"}, {"measurement": "time to complete covalent modification of the kinase", "setting": "[5]", "value": "≤ 2", "unit": "min"}, {"measurement": "% vs. control", "setting": "[6]", "value": 0.95, "unit": "%"}, {"measurement": "effect on AKT phosphorylation", "setting": "[7]", "value": "blocked phosphorylation of AKT at S473 and T308"}, {"measurement": "% vs. control", "setting": "[8]", "value": 1.9, "unit": "%"}, {"measurement": "% vs. control", "setting": "[9]", "value": 1.5, "unit": "%"}, {"measurement": "% vs. control", "setting": "[10]", "value": 0.15, "unit": "%"}, {"measurement": "% vs. control", "setting": "[11]", "value": 0, "unit": "%"}, {"measurement": "effect on EGFR or ERK1/2 phosphorylation", "setting": "[12]", "value": "did not affect phosphorylation of EGFR or ERK1/2; also recorded: no apparent effect"}, {"measurement": "% vs. control", "setting": "[13]", "value": 0.25, "unit": "%"}]}, {"smiles": "CC(C)C(=O)Nc1cc(N)c2c3c(cc(C(=O)CCO)nc13)C=N2", "note": "[neolymphostinol]", "values": [{"measurement": "effect on AKT phosphorylation", "setting": "[7]", "value": "largely unaffected"}]}, {"smiles": "COC[C@H]1OC(=O)c2coc3c2[C@@]1(C)C1=C(C3=O)[C@@H]2CCC(=O)[C@@]2(C)C[C@H]1OC(C)=O", "note": "[wortmannin, reference compound]", "values": [{"measurement": "effect on AKT phosphorylation", "setting": "[7]", "value": "blocked phosphorylation of AKT on Ser473 and Thr308"}, {"measurement": "effect on EGFR or ERK1/2 phosphorylation", "setting": "[12]", "value": "without affecting phosphorylation of EGFR or ERK1/2"}]}]}
